# The list is not random: actives were taken first. Their share in the collection is about 27%.
# CYP2C9 inhib = blockers of cytochrome P450 2C9 activity – biochemical, luminescence, ADME assay, primary screen. P11712. CYP2C9 Supersomes, luciferin-H conversion. inhibition, % at 5 µM. 96,000 compounds, 20% hits. AID 777, 2007;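 active = blocking of liver enzyme CYP2C9 beyond about 50% at 5 µM, limit read from the data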
# Rev-RRE block = HIV-1 Rev-RRE binding inhibitors, primary screen, biochemical, FRET, protein-RNA interaction; Rev peptide-RRE RNA binding; inhibition, % at 8 µM; 97,000 compounds, 0.79% hits;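 active = inhibition above the screen-wide mean plus 3 SD, cut at about 35% in these data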;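 also: 0% = median DMSO wells and 100% = median Neomycin B control wells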
# Target sequence (P05866 whole entry, looked up): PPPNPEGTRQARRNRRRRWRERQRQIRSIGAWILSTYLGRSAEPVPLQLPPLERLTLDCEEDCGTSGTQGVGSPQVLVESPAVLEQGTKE
#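 Assay system: Labelled RRE RNA duplex and labelled Rev peptide | Times: 5 min preincubation and 15 min binding, 25 °C | Detection: FRET, ex 480 nm, em 540 and 671 nm | Evaluation: % inhibition of FRET ratio versus controls | Benchmarks: DMSO wells as 0% and neomycin B wells as 100% inhibition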
# CYP2C19 inhib = blockers of cytochrome P450 2C19 activity – biochemical, luminescence, ADME assay, primary screen; inhibition, % at 5 µM; P33261; 96,000 compounds, 21% hits; CYP2C19 Supersomes, luciferin-H EGE luminescence, 30 min;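 active = CYP2C19 inhibition above a set limit at 5 µM in the primary screen, cut at about 50% in these data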;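 also: plate controls were negative control wells for no effect and 2.5 mM tranylcypromine positive control for full effect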
# CYP2C19 activ = human CYP2C19 activators, primary screen, biochemical, luminescence | Cytochrome P450 2C19 (Homo sapiens), P33261 | recombinant CYP2C19, luciferin-H EGE luminescence; hits give high values; 0 = fully inhibited enzyme, 1 = untreated enzyme | AID 1025, 2008 | activation factor at 5 µM | 96,000 tested, under 10 active;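 active = activation factor of at least 2 at 5 µM in the primary screen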;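 also: 0 = wells with 2.5 mM tranylcypromine and 1 = vehicle-only wells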
# Cav3 T inh = Cav3.2 calcium influx blockers – cell-based, Fluo-4 calcium fluorescence, FDSS, MLSMR library, primary screen | Voltage-dependent T-type calcium channel subunit alpha-1H (Homo sapiens), O95180 | Cav3.2-expressing cells; hits give low values | B-score at 10 µM | 100,000 compounds, 4% hits | AID 449739, 2010;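 active = single-dose well whose peak fluorescence ratio is a statistical outlier from its plate by either plate-standardised score or position-corrected B-score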
# CYP2C9 act = human CYP2C9 activators, primary screen, biochemical, luminescence. recombinant CYP2C9, luciferin-H conversion; hits give high values; factor 1 = untreated enzyme, 0 = blocked. activation factor at 5 µM. 96,000 compounds, 1.4% hits. AID 1024, 2008;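 active = activation factor of 2 or more for CYP2C9 at a 5 µM dose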;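 also: 0 = sulfaphenazole-blocked wells and 1 = vehicle-only wells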
# An asterisk follows results filed as active; x = no result shown; [ ] = dose if it differs, or a comment.
SMILES,CYP2C9 inhib,Rev-RRE block,CYP2C19 inhib,CYP2C19 activ,Cav3 T inh,CYP2C9 act
N#CC1(c2ccccc2)CCCN1C(=O)c1ccc(Br)cc1 (configuration not stated),60*,5,64*,0.4,-0.39,0.4
CCN1CCN(C(=O)CCc2ccc(S(=O)(=O)NCCc3ccccc3)cc2)CC1,x,8,x,x,1.7,x
O=C(Nc1ccc2nc(-c3cccnc3)[nH]c2c1)c1ccco1,17,x,10,0.9,-0.049,0.8
CCn1c(SCC(=O)Nc2ccc(N3CCOCC3)cc2)nnc1-c1ccc(OC)cc1,32,-2,0,1,0.98,0.7
CC1(C)CC2CC(C)(CN2CC(=O)C(C#N)c2ccccc2)C1 (configuration not stated),2,1,80*,0.2,0.49,1
CCCCC(c1nnnn1CS(=O)(=O)c1ccc(C)cc1)N1CCN(c2ccccc2)CC1 (configuration not stated),69*,-2,65*,0.4,-0.94,0.3
Cc1ccc(Cn2cc(SCC(=O)Nc3nccs3)c3ccccc32)cc1,91*,11,-10,1.1,-6*,0.1
Nc1ccccc1SCC(=O)N1CCc2ccccc21,33,4,76*,0.2,x,0.7
COCC(C)n1c(C)cc(C(=O)COC(=O)c2oc3ccccc3c2C)c1C (configuration not stated),-44,-2,28,0.7,-5.8*,1.4
O=C(NCC(c1cccnc1)N1CCN(c2ccc(F)cc2)CC1)c1ccc2c(c1)OCO2 (configuration not stated),80*,-2,64*,0.4,0.2,0.2
CC/C(=N\NC(=O)c1ccc2c(c1)OCO2)C12CC3CC(CC(C3)C1)C2,38,0,-4,1,-0.22,0.6
COc1cc(NS(=O)(=O)c2ccc(NC(=O)COc3ccccc3Cl)cc2)nc(OC)n1,96*,3,86*,0.1,1.5,0
O=C(CSCc1ccc(Cl)cc1)N/N=C/c1ccccc1,60*,5,86*,0.1,-3.7,0.4
COc1ccc(N=C2SC(C(N)=O)CC(=O)N2CCc2ccc(OC)c(OC)c2)cc1 (configuration not stated),22,12,64*,0.4,0.76,0.8
COc1ccc(/C=N/Nc2nccnc2Cl)cc1,37,5,77*,0.2,0.75,0.6
N#Cc1c(NC(=O)c2cccnc2)sc2c1CCC2,20,7,4,1,-0.17,0.8
COc1ccccc1-n1cnnc1SCC(=O)c1cc(C)n(Cc2cccs2)c1C,89*,-2,98*,0,-2.7,0.1
CCc1cccc2c(SC(C)C(=O)NCC3CCCO3)nc(-c3ccccc3)nc12 (configuration not stated),61*,-4,36,0.6,-2,0.4
CCOC(=O)/C(=N/Nc1ccccc1)c1csc(Nc2ccccc2)n1,44,2,7,0.9,-0.81,0.6
COc1ccc(Oc2nccc(-c3ccc(F)cc3)c2C#N)cc1,36,4,19,0.8,-0.058,0.6
Cc1oc(/C=N/NC(=O)CN(c2ccccc2Br)S(C)(=O)=O)cc1Br,x,12,x,x,-2.2,x
COc1ccc(Cc2nnc(NC(=O)CSc3ccc(C)cc3)s2)cc1OC,-3,7,-3,1,0.39,1
CCCOC(=O)Nc1ccc(S(=O)(=O)Nn2cnnc2)cc1,11,2,19,0.8,0.81,0.9
CCNc1nc(NCC)nc(N2CC(=O)N(CC(=O)OCC)C2=N)n1,x,0,x,x,-0.62,x
COc1ccccc1CNCC(O)(c1ccc(Cl)cc1)c1ccc(Cl)cc1,20,13,34,0.7,-4.5*,0.8
COc1cccc(-n2nnc3c(=O)n(CC(=O)Nc4ccccc4C)cnc32)c1,x,x,x,x,0.056,x
Cc1cc(C)c[n+](-c2nc([O-])sc2C=O)c1,1,8,-2,1,-0.77,1
